Assay results from different studies.
Each line is one published result; the experiments were not run side by side.
FLT3: Receptor-type tyrosine-protein kinase FLT3 (FLT3, Homo sapiens, UniProt P36888)
FLT3 D835V: Receptor-type tyrosine-protein kinase FLT3 (FLT3, Homo sapiens, UniProt P36888, D835V)
FLT3 K663Q: Receptor-type tyrosine-protein kinase FLT3 (FLT3, Homo sapiens, UniProt P36888, K663Q)
FLT3 D835Y: Receptor-type tyrosine-protein kinase FLT3 (FLT3, Homo sapiens, UniProt P36888, D835Y)
FLT3 R834Q: Receptor-type tyrosine-protein kinase FLT3 (FLT3, Homo sapiens, UniProt P36888, R834Q)
FLT3 autoinhibited: Receptor-type tyrosine-protein kinase FLT3, autoinhibited (FLT3, Homo sapiens, UniProt P36888)
FLT3 N841I: Receptor-type tyrosine-protein kinase FLT3 (FLT3, Homo sapiens, UniProt P36888, N841I)
FLT3 D835H: Receptor-type tyrosine-protein kinase FLT3 (FLT3, Homo sapiens, UniProt P36888, D835H)
FLT3 ITD: Receptor-type tyrosine-protein kinase FLT3 (FLT3, Homo sapiens, UniProt P36888, ITD)

c1cnn2ncc(-c3ccnc(N4CCC45COC5)n3)c2c1 — remaining binding (FLT3; binding; 1 µM): 85%
O=C(NCCCN1CCOCC1)c1ccc(Nc2nccc(-c3cc4ccccc4s3)n2)cc1 — remaining binding (FLT3 D835V; binding; competition with immobilised ligand; 1 µM): 3.4%
CC1CCCN1c1nccc(-c2cnn3ncccc23)n1 (stereo not drawn) — remaining binding (FLT3 K663Q; binding; 1 µM): 100%
C[C@@H](c1ccc(-n2cnc3c(N)ncnc32)cc1)N1CCc2nn(C)c(Cc3ccccc3)c2C1=O — remaining binding (FLT3 D835V; binding; competition with immobilised ligand; 0.1 µM): 87%
COCCOc1nc(-c2ccc(Cl)nc2)nc2c1CN(C(=O)c1ncn3ccccc13)CC2 — remaining binding (FLT3 D835V; cell-free assay; competition with immobilised ligand; 0.1 µM): 100%
COc1cnc(Nc2cccc(S(N)(=O)=O)c2)nc1N1CCN(c2ccccc2)CC1 — remaining binding (FLT3 D835Y; binding; competition with immobilised ligand; 1 µM): 61%
N[C@@H]1CCN(c2nccc(-c3cnn4ncccc34)n2)C1 — remaining binding (FLT3 R834Q; binding; 1 µM): 100%
CNC(=O)[C@@H]1CC[C@@H](n2c(-c3ccc4cnccc4c3)nc3ccc(C(=O)NCc4cccc(C(N)=O)c4)cc32)C1 — remaining binding (FLT3 autoinhibited; binding; competition with immobilised ligand; 1 µM): 91%
C=CC(=O)N1CCC(C(=O)NCC(=O)N2CCN(c3nc(-c4cnc(N)nc4C(F)F)nc(N4CCOCC4)n3)CC2)CC1 — remaining binding (FLT3 R834Q; binding; competition with immobilised ligand; 1 µM): 84%
CN1CCN(c2ccc(Nc3nccc(-c4cccc([N+](=O)[O-])c4)n3)cc2C(F)(F)F)CC1 — remaining binding (FLT3 R834Q; binding; 10 µM): 3.7%
CO[C@H]1CC[C@H](CNc2ccc(S(=O)(=O)NC(=O)c3ccc(N4CCN(CC5=C(c6ccc(Cl)cc6)CC(C)(C)CC5)CC4)cc3Oc3cnc4[nH]ccc4c3)cc2[N+](=O)[O-])CC1 — remaining binding (FLT3; cell-free assay; competition with immobilised ligand; 1 µM): 100%
C[C@H]1CCN(c2nccc(-c3cnn4ncccc34)n2)C1 — remaining binding (FLT3 R834Q; binding; 1 µM): 71%
COc1ncc2cc3ccccc3nc2c1C#N — remaining binding (FLT3 D835V; cell-free assay; competition with immobilised ligand; 5 µM): 100%
CCS(=O)(=O)c1cc2cc(C[C@](O)(CC(C)(C)c3ccc(F)cc3C(N)=O)C(F)(F)F)[nH]c2cn1 — remaining binding (FLT3 N841I; cell-free assay; competition with immobilised ligand; 1 µM): 93%
Nc1ncc2c(n1)-c1c([nH]c3ccc(C#CC4CC4)cc13)CCCC2 — remaining binding (FLT3 N841I; binding; competition with immobilised ligand; 1 µM): 89%
CCCCN(CCCC)C(=O)CN1C[C@@H](c2cc(OC)c3c(c2)OCO3)[C@H](C(=O)O)[C@H]1CC(C)(C)CCC — remaining binding (FLT3 D835Y; cell-free assay; competition with immobilised ligand; 1 µM): 75.2%
c1cncc(-c2cccc(Nc3nccc(NC4CCCCC4)n3)c2)c1 — remaining binding (FLT3 K663Q; binding; competition with immobilised ligand; 10 µM): 1.1%
CN1CCN(c2ccc(Nc3nccc(-c4ccccc4)n3)cc2C(F)(F)F)CC1 — remaining binding (FLT3 D835V; binding; 10 µM): 0%
O=C(NCc1ncc(C(F)(F)F)cc1Cl)c1ccc2c(c1)C1(CCS(=O)(=O)CC1)[C@H](C1CC1)N2S(=O)(=O)c1ccc(F)cc1 — remaining binding (FLT3 D835H; cell-free assay; competition with immobilised ligand; 1 µM): 92%
Cc1cnc(Nc2ccc(C(=O)N3CCC(N4CCCC4)CC3)cc2)nc1-c1cc2ccccc2s1 — remaining binding (FLT3 ITD; binding; competition with immobilised ligand; 1 µM): 6.6%
COc1ccc2c(O[C@@H]3C[C@H]4C(=O)N[C@]5(C(=O)O)CC5/C=C\CCCCC[C@H](NC(=O)OC5CCCC5)C(=O)N4C3)cc(-c3csc(NC(=O)C(C)C)n3)nc2c1C (stereo partly drawn) — remaining binding (FLT3 R834Q; cell-free assay; competition with immobilised ligand; 1 µM): 92%
Cc1cnn2ncc(-c3ccnc(N(C)C)n3)c2c1 — remaining binding (FLT3 D835H; binding; 1 µM): 100%
O=C(c1ccc(Nc2ncc(Cl)c(-c3cc4ccccc4s3)n2)cc1)N1CCC(N2CCCC2)CC1 — remaining binding (FLT3 autoinhibited; binding; competition with immobilised ligand; 1 µM): 27%
O=c1nc(-c2ccccn2)sc2ccccc12 — remaining binding (FLT3 R834Q; binding; competition with immobilised ligand; 1 µM): 100%
COc1cnc(Nc2cccc(S(N)(=O)=O)c2)nc1N1CCN(c2ccccc2)C(=O)C1 — remaining binding (FLT3 autoinhibited; binding; competition with immobilised ligand; 1 µM): 100%
O=C(c1ccc(Nc2nccc(-c3cc4ccccc4s3)n2)cc1)N1CCC(N2CCCC2)CC1 — remaining binding (FLT3 ITD; binding; competition with immobilised ligand; 1 µM): 46%
CCN1CCN(Cc2ccc(C(=O)Nc3ccc(C)c(Oc4ccc5c(c4)CC(=O)N5)c3)cc2C(F)(F)F)CC1 — remaining binding (FLT3 D835Y; binding; competition with immobilised ligand; 1 µM): 100%
CO[C@@H](C)c1c(Nc2ccc([C@H](N(C)C(=O)C3CCS(=O)(=O)CC3)C(F)(F)F)cc2)cnc2cc(Cl)nn12 — remaining binding (FLT3 K663Q; cell-free assay; competition with immobilised ligand; 1 µM): 100%
O=C(NCCCN1CCOCC1)c1ccc(Nc2ncc(Cl)c(-c3ccc(Cl)s3)n2)cc1 — remaining binding (FLT3 N841I; binding; competition with immobilised ligand; 1 µM): 0.6%
O=C(NCC1CCOCC1)c1n[nH]cc1NC(=O)c1c(F)cccc1F — remaining binding (FLT3 D835V; binding; competition with immobilised ligand; 1 µM): 100%
CN(C)c1nccc(-c2cnn3ncccc23)n1 — remaining binding (FLT3 autoinhibited; binding; 1 µM): 100%
O=C(Nc1c[nH]nc1C(=O)NC1CCNCC1)c1cc(F)cc(F)c1 — remaining binding (FLT3 D835V; binding; competition with immobilised ligand; 1 µM): 100%
O=C(c1ccc(Nc2ncc(Cl)c(-c3ccc(Cl)s3)n2)cc1)N1CCC(N2CCCC2)CC1 — remaining binding (FLT3 autoinhibited; binding; competition with immobilised ligand; 1 µM): 1.8%
